The source made the active and inactive calls. No cut-off for these calls is given here.
Legend:
[1] = system: MCF7; assay: Antiproliferative activity against human MCF7 cells assessed as growth inhibition after 72 hrs by MTT assay; settings: MCF7, 72 h
[2] = system: HeLa; assay: Antiproliferative activity against human HeLa cells assessed as growth inhibition after 72 hrs by MTT assay
[3] = biological target: Serine/threonine-protein kinase PLK3 (Homo sapiens, UniProt Q9H4B4); assay: Inhibition of recombinant Plk3 (unknown origin)
Chain of Serine/threonine-protein kinase PLK3 (Q9H4B4 whole entry): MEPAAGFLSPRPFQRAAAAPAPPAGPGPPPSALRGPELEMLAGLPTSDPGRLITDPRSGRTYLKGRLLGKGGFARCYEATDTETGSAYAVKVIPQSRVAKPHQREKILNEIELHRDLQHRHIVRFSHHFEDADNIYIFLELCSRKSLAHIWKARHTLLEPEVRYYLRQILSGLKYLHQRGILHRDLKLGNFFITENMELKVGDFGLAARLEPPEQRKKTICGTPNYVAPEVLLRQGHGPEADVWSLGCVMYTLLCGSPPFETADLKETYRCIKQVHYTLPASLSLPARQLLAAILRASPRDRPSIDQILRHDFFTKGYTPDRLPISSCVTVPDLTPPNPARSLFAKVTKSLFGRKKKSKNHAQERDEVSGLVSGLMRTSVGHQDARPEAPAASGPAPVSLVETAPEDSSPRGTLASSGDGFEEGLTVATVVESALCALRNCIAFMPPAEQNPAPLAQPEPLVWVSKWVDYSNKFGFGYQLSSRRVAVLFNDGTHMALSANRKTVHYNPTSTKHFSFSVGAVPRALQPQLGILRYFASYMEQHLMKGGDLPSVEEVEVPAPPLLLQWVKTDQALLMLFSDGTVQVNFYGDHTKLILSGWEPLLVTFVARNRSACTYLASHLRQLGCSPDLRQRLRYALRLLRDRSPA

[4] = biological target: Serine/threonine-protein kinase PLK2 (Homo sapiens, UniProt Q9NYY3); assay: Inhibition of recombinant Plk2 (unknown origin)
Chain of Serine/threonine-protein kinase PLK2 (Q9NYY3 whole entry): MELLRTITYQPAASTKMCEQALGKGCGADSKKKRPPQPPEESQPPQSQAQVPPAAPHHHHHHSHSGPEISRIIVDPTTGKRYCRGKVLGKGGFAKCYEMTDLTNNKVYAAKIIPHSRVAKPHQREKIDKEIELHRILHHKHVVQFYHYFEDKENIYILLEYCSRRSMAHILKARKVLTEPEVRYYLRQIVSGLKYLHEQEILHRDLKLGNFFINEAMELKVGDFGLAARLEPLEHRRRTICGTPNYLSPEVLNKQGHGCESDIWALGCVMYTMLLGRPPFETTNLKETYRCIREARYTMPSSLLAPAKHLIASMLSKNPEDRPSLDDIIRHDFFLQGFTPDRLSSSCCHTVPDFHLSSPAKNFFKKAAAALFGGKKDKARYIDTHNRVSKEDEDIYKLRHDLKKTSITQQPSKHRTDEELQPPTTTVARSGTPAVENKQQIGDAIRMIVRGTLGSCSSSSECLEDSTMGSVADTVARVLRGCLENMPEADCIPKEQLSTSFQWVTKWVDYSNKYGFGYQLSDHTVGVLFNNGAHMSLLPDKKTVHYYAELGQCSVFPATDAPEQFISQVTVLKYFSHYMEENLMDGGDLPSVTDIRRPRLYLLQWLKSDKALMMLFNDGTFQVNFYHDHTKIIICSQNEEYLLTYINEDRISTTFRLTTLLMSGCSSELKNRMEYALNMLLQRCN

[5] = system: HeLa; assay: Induction of apoptosis in human HeLa cells assessed as increase in cleaved caspase-3 level at 1 uM after 24 to 48 hrs by Western blot analysis; format: functional, cell-based
Outline: (§1)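 HeLa cells exposed to 1 µM for 24 h, with treatment continued to 48 h. Cell proteins analysed by western blot for PARP, total Caspase-3 and its cleaved active form.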

[6] = system: HeLa; assay: Induction of apoptosis in human HeLa cells assessed as apoptotic cells at 1 uM after 24 hrs using annexin V/propidium iodide double staining by flow cytometry (reference value: 4.4 %); format: functional
[7] = system: HeLa; assay: Induction of apoptosis in human HeLa cells assessed as PARP cleavage at 1 uM after 24 to 48 hrs by Western blot analysis; format: functional, cell-based; outline: as §1

| Structure (SMILES) | IC50 [1] [µM] | IC50 [2] [µM] | IC50 [3] [µM] | IC50 [4] [µM] | Activity [5] | Activity [6] [%] | Activity [7] |
| --- | --- | --- | --- | --- | --- | --- | --- |
| O=C(O)Cc1cn(CC(O)CN2CCCCC2)c2ccccc12 (racemic) | 1.89 | 0.97 | – | – | – | – | – |
| O=C(O)Cc1cn(CC(O)CN2CCOCC2)c2ccccc12 (racemic) | > 10 | 2.13 | – | – | – | – | – |
| CN1CCN(CC(O)Cn2cc(C(=O)O)c3ccccc32)CC1 (racemic) | > 10 | > 10 | – | – | – | – | – |
| O=C(O)CCc1cn(CC(O)CN2CCCCC2)c2ccccc12 (racemic) | 8.79 | > 10 | – | – | – | – | – |
| CCN(CC)CC(O)Cn1cc(CC(=O)O)c2ccccc21 (racemic) | 3.16 | 6.63 | – | – | – | – | – |
| O=C(O)CCc1cn(CC(O)CN2CCCC2)c2ccccc12 (racemic) | > 10 | 4.95 | – | – | – | – | – |
| CC1=CC(=O)C(C(C)C)=CC1=O [THYMOQUINONE] | 6.19 | 2.06 | > 50 | 14.7 | – | – | – |
| O=C(O)c1cn(CC(O)CN2CCCCC2)c2ccccc12 (racemic) | 5.33 | 4.92 | – | – | – | – | – |
| CN1CCN(CC(O)Cn2cc(CC(=O)O)c3ccccc32)CC1 (racemic) | 2.44 | 3.97 | – | – | – | – | – |
| O=C(O)Cc1cn(CC(O)CN2CCCC2)c2ccccc12 (racemic) | 1.15 | 0.72 | > 50 | > 50 | Active | 12.7 | Active |
| CCN(CC)CC(O)Cn1cc(C(=O)O)c2ccccc21 (racemic) | 4.37 | 6.72 | – | – | – | – | – |
| O=C(O)c1cn(CC(O)CN2CCCC2)c2ccccc12 (racemic) | > 10 | 7.34 | – | – | – | – | – |
